What was measured:
[1] = Inhibition of VIM4 in absence of Zn+ chelator
Method in brief: (§1)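 Purified VIM-4 (0.2–0.8 nM) in 10 mM HEPES pH 7.2 with 20 μg/mL BSA, run without added Zn2+ (Zn2+ below 0.4 μM) or with 50 μM ZnCl2 final. Enzyme was preincubated with 100 μM inhibitor for 30 min at 37 C. Nitrocefin hydrolysis followed at 482 nm. Ki determined; SD below 10%.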

[2] = Inhibition of VIM4 in presence of Zn+ chelator; method in brief: as §1
[3] = target: T1, Beta-lactamase L1 (Stenotrophomonas maltophilia, UniProt P52700); assay: Inhibition of Stenotrophomonas maltophilia beta lactamase L1 in presence of Zn+ chelator
T1 sequence (P52700 whole entry): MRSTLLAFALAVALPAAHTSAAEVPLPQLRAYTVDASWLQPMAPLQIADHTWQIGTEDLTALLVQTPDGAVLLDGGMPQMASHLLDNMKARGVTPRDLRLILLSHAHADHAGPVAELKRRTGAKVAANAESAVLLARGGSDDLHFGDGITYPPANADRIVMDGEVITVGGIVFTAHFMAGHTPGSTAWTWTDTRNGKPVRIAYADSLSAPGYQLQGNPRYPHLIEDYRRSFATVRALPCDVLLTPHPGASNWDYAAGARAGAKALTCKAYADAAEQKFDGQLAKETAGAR
Method in brief: (§2)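 Purified L1 (0.2–0.8 nM) in 20 mM HEPES pH 7.0 with 20 μg/mL BSA, run without added Zn2+ (Zn2+ below 0.4 μM) or with 50 μM ZnCl2 final. Enzyme was preincubated with 100 μM inhibitor for 30 min at 37 C. Imipenem hydrolysis followed at 300 nm. Ki determined; SD below 10%.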

[4] = target: Metallo-beta-lactamase type 2 (Aeromonas hydrophila, UniProt P26918); assay: Inhibition of Aeromonas hydrophila cphA
Chain of Metallo-beta-lactamase type 2 (P26918 whole entry): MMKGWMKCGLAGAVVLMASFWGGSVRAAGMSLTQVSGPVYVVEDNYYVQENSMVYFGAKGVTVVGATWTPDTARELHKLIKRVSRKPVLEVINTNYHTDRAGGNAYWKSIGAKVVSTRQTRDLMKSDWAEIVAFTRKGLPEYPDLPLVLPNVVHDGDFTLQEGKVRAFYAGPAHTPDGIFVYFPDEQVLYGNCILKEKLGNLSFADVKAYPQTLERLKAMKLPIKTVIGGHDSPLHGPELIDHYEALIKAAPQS
Method in brief: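 Purified CphA (0.2–0.8 nM) in 15 mM cacodylate pH 6.5 with 20 μg/mL BSA and no added Zn2+ (Zn2+ below 0.4 μM). Enzyme was preincubated with 100 μM inhibitor for 30 min at 37 C. Imipenem was then added and its hydrolysis followed by absorbance at 300 nm. Competitive Ki determined; SD below 10%.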

[5] = target: T1, Beta-lactamase L1; assay: Inhibition of Stenotrophomonas maltophilia beta lactamase L1 in absence of Zn+ chelator; method in brief: as §2
[6] = Inhibition of Escherichia coli alkaline phosphatase
[7] = target: Intestinal-type alkaline phosphatase (Bos taurus, UniProt P19111); assay: Inhibition of bovine intestinal alkaline phosphatase
Chain of Intestinal-type alkaline phosphatase (P19111 whole entry): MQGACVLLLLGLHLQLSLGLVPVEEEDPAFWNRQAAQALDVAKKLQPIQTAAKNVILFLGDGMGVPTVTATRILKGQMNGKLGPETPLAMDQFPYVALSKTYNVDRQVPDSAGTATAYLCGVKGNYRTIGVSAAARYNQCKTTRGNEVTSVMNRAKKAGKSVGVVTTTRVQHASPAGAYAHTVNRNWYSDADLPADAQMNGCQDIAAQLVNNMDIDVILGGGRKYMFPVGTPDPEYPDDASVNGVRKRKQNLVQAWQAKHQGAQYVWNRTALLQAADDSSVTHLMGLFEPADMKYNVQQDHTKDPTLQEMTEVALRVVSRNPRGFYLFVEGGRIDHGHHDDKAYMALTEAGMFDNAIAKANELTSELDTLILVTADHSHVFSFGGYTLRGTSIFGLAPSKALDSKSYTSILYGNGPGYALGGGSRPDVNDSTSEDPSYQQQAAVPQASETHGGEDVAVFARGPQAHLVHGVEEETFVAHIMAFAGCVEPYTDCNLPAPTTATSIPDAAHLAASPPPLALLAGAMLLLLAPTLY

**Q.** What does the source list for `O=P(O)(O)C(S)c1ccccc1` (configuration not stated)?
**A.** Ki [1]: 2.5 µM; Ki [2]: 3 µM; Ki [3]: 32 µM; Ki [4]: 11 µM; Ki [5]: > 100 µM

**Q.** With `O=P(O)(O)c1cc(F)ccc1S` as the compound, how does the Ki [1] read?
**A.** 2.5 µM

**Q.** What about the Ki [2] of the same compound?
**A.** 13 µM

**Q.** What about the Ki [3] of the same compound?
**A.** 4 µM

**Q.** And the Ki [4]?
**A.** > 40 µM

**Q.** And the Ki [5]?
**A.** 40 µM

**Q.** What does the source list for `CC(C)OP(=O)(OC(C)C)c1ccccc1S`?
**A.** Ki [1]: > 250 µM; Ki [2]: > 250 µM; Ki [3]: > 250 µM; Ki [4]: > 250 µM; Ki [5]: > 250 µM

**Q.** Which Ki [1] does the source give for `CCC(S)P(=O)(O)O` (configuration not stated) here?
**A.** 11 µM

**Q.** And the Ki [2]?
**A.** 6 µM

**Q.** What about the Ki [3] of the same compound?
**A.** > 40 µM

**Q.** What about the Ki [4] of the same compound?
**A.** 15 µM

**Q.** And the Ki [5]?
**A.** > 80 µM

**Q.** With `O=P(O)(O)C(S)c1ccc(F)cc1` (configuration not stated) as the compound, how does the Ki [1] read?
**A.** 16 µM

**Q.** What about the Ki [2] of the same compound?
**A.** 11 µM

**Q.** And the Ki [3]?
**A.** 18 µM

**Q.** What about the Ki [4] of the same compound?
**A.** 1 µM

**Q.** And the Ki [5]?
**A.** > 20 µM

**Q.** Which Ki [1] does the source give for `O=P(O)(O)c1ccccc1S` here?
**A.** 2 µM

**Q.** And the Ki [2]?
**A.** 4 µM

**Q.** And the Ki [3]?
**A.** 12 µM

**Q.** And the Ki [4]?
**A.** 7 µM

**Q.** What about the IC50 [6] of the same compound?
**A.** < 10 µM

**Q.** And the Ki [5]?
**A.** 9 µM

**Q.** What about the Ki [7] of the same compound?
**A.** 0.21 µM

**Q.** For `CC(C)OP(=O)(OC(C)C)c1ccccc1CS`, which Ki [1] is on record?
**A.** 3 µM

**Q.** What about the Ki [2] of the same compound?
**A.** 12 µM

**Q.** And the Ki [3]?
**A.** 14 µM

**Q.** What about the Ki [4] of the same compound?
**A.** 2 µM

**Q.** And the Ki [5]?
**A.** 3 µM

**Q.** Which Ki [1] does the source give for `O=P(O)(O)c1ccccc1CS` here?
**A.** 1 µM

**Q.** What about the Ki [2] of the same compound?
**A.** > 400 µM

**Q.** And the Ki [3]?
**A.** > 50 µM

**Q.** And the Ki [4]?
**A.** 0.5 µM

**Q.** What about the Ki [5] of the same compound?
**A.** 2 µM

**Q.** What does the source list for `CCC(S)P(=O)(OC(C)C)OC(C)C` (configuration not stated)?
**A.** Ki [1]: > 20 µM; Ki [2]: > 20 µM; Ki [3]: > 40 µM; Ki [4]: 2 µM; Ki [5]: > 40 µM

**Q.** Which Ki [1] does the source give for `O=P(O)(O)C(S)c1ccc(Cl)cc1Cl` (configuration not stated) here?
**A.** 1 µM

**Q.** What about the Ki [2] of the same compound?
**A.** 4 µM

**Q.** And the Ki [3]?
**A.** 0.4 µM

**Q.** What about the Ki [4] of the same compound?
**A.** 5 µM

**Q.** What about the Ki [5] of the same compound?
**A.** 0.4 µM

**Q.** Which Ki [1] does the source give for `COc1ccccc1C(S)P(=O)(O)O` (configuration not stated) here?
**A.** 2 µM

**Q.** What about the Ki [2] of the same compound?
**A.** 4 µM

**Q.** What about the Ki [3] of the same compound?
**A.** 4 µM

**Q.** And the Ki [4]?
**A.** 15 µM

**Q.** What about the Ki [5] of the same compound?
**A.** 9 µM

**Q.** What does the source list for `O=P(O)(O)C(S)c1ccc(Br)cc1` (configuration not stated)?
**A.** Ki [1]: 5.5 µM; Ki [2]: 13.5 µM; Ki [3]: 1.7 µM; Ki [4]: 13 µM; Ki [5]: 8.4 µM

**Q.** For `O=P(O)(O)C(S)c1ccc(Cl)cc1` (configuration not stated), which Ki [1] is on record?
**A.** 6.7 µM

**Q.** And the Ki [2]?
**A.** 10 µM

**Q.** And the Ki [3]?
**A.** 0.7 µM

**Q.** And the Ki [4]?
**A.** 24 µM

**Q.** What about the Ki [5] of the same compound?
**A.** 3.8 µM

**Q.** Which results are given for `CC(C)OP(=O)(OC(C)C)C(S)c1ccccc1` (configuration not stated) [DIISOPROPYL MERCAPTO(PHENYL)METHYLPHOSPHONATE]?
**A.** Ki [1]: 3 µM; Ki [2]: 8 µM; Ki [3]: 16 µM; Ki [4]: 0.25 µM; Ki [5]: 20 µM
